According to ChEMBL document CHEMBL1926593, “Studies on the synthesis and antibacterial activity of 3,6-disubstituted 1,2,4-triazolo[3,4-b]1,3,4-thiadiazoles” (2012):
Converted amounts (≈) assume the structure as drawn. The source made the active and inactive calls. The calls are words filed in the database; no cut-off is given here.

Columns and labels:
Staphylococcus aureus [1] = assay: Antibacterial activity against methicillin-resistant Staphylococcus aureus ATCC 14001 by broth microdilution method; format: functional
How it was run: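 Broth microdilution following CLSI recommendations. MIC was read as the lowest concentration giving no visible growth. Ampicillin, cefuroxime and vancomycin were the reference antibacterials.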

Staphylococcus aureus [2] = assay: Antibacterial activity against drug-sensitive Staphylococcus aureus ATCC 25923 by broth microdilution method; format: functional
How it was run: (§1)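 Broth microdilution per CLSI recommendation. MIC is the lowest concentration with no visible growth. MBC is the lowest concentration giving >99.9% reduction in CFU of the initial inoculum. Ampicillin, cefuroxime and vancomycin served as reference agents.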

Proteus mirabilis = assay: Antibacterial activity against drug-sensitive Proteus mirabilis ATCC 12453 by broth microdilution method; format: functional, organism-based; how it was run: as §1
Klebsiella pneumoniae = assay: Antibacterial activity against drug-sensitive Klebsiella pneumoniae ATCC 13883 by broth microdilution method; format: functional, organism-based; how it was run: as §1
Bacillus cereus [3] = assay: Ratio of cefuroxime MIC to compound MIC for drug-sensitive Bacillus cereus ATCC 10876 by broth microdilution method; format: functional
Staphylococcus aureus [4] = assay: Antibacterial activity against drug-sensitive Staphylococcus aureus ATCC 6538 by broth microdilution method; format: functional; how it was run: as §1
Staphylococcus aureus [5] = assay: Ratio of MBC to MIC for methicillin-resistant Staphylococcus aureus ATCC 14001; format: functional
How it was run: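 Broth microdilution following CLSI recommendations. MIC was the lowest concentration with no visible growth. MBC was the lowest concentration giving a >99.9% reduction in CFU relative to the initial inoculum. The ratio was taken from these two values.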

Bacillus subtilis [6] = assay: Antibacterial activity against drug-sensitive Bacillus subtilis ATCC 6633 by broth microdilution method; format: functional; how it was run: as §1
Bacillus cereus [7] = assay: Antibacterial activity against drug-sensitive Bacillus cereus ATCC 10876 by broth microdilution method; format: functional; how it was run: as §1
Micrococcus luteus = assay: Antibacterial activity against drug-sensitive Micrococcus luteus ATCC 10240 by broth microdilution method; format: functional; how it was run: as §1
Escherichia coli = assay: Antibacterial activity against drug-sensitive Escherichia coli ATCC 25922 by broth microdilution method; format: functional, organism-based; how it was run: as §1
Pseudomonas aeruginosa = assay: Antibacterial activity against drug-sensitive Pseudomonas aeruginosa ATCC 9027 by broth microdilution method; format: functional, organism-based; how it was run: as §1
Bacillus subtilis [8] = assay: Ratio of ampicillin MIC to compound MIC for drug-sensitive Bacillus subtilis ATCC 6633 by broth microdilution method; format: functional
Bacillus cereus [9] = assay: Ratio of ampicillin MIC to compound MIC for drug-sensitive Bacillus cereus ATCC 10876 by broth microdilution method; format: functional
[10] = test system: Staphylococcus epidermidis; assay: Antibacterial activity against drug-sensitive Staphylococcus epidermidis ATCC 12228 by broth microdilution method; format: functional; how it was run: as §1

Structure (SMILES)	MBC (Staphylococcus aureus [1])	MIC (Staphylococcus aureus [1])	MBC (Staphylococcus aureus [2])	MIC (Staphylococcus aureus [2])	Activity (Proteus mirabilis)	Activity (Klebsiella pneumoniae)	MBC (Staphylococcus aureus [4])	MIC (Staphylococcus aureus [4])	Ratio (Staphylococcus aureus [5])	MBC (Bacillus subtilis [6])	MIC (Bacillus subtilis [6])	MBC (Bacillus cereus [7])	MIC (Bacillus cereus [7])	MBC (Micrococcus luteus)	MIC (Micrococcus luteus)	Activity (Escherichia coli)	Activity (Pseudomonas aeruginosa)	Ratio (Bacillus cereus [9])	MBC [10]	MIC [10]	further results
Clc1ccc(Nc2nn3c(-c4ccccc4)nnc3s2)cc1	62.5 µg/mL (≈ 191 µM)	1.95 µg/mL (≈ 5.95 µM)	31.2 µg/mL (≈ 95.3 µM)	3.91 µg/mL (≈ 11.9 µM)	inactive	inactive	31.2 µg/mL (≈ 95.3 µM)	15.6 µg/mL (≈ 47.7 µM)	32	7.81 µg/mL (≈ 23.8 µM)	1.95 µg/mL (≈ 5.95 µM)	15.6 µg/mL (≈ 47.7 µM)	15.6 µg/mL (≈ 47.7 µM)	15.6 µg/mL (≈ 47.7 µM)	7.81 µg/mL (≈ 23.8 µM)	inactive	inactive	4	3.91 µg/mL (≈ 11.9 µM)	0.98 µg/mL (≈ 2.99 µM)	Ratio (Bacillus cereus [3]): 2; Ratio (Bacillus subtilis [8]): 8
Brc1ccc(Nc2nn3c(-c4ccccc4)nnc3s2)cc1	62.5 µg/mL (≈ 168 µM)	7.81 µg/mL (≈ 21 µM)	31.2 µg/mL (≈ 83.9 µM)	0.98 µg/mL (≈ 2.63 µM)	inactive	inactive	125 µg/mL (≈ 336 µM)	15.6 µg/mL (≈ 42 µM)	8	1.91 µg/mL (≈ 5.13 µM)	0.98 µg/mL (≈ 2.63 µM)	15.6 µg/mL (≈ 42 µM)	15.6 µg/mL (≈ 42 µM)	7.81 µg/mL (≈ 21 µM)	3.91 µg/mL (≈ 10.5 µM)	inactive	inactive	4	0.98 µg/mL (≈ 2.63 µM)	0.49 µg/mL (≈ 1.32 µM)	Ratio (Bacillus cereus [3]): 2; Ratio (Bacillus subtilis [8]): 16
Clc1ccc(Nc2nn3c(-c4ccccc4Cl)nnc3s2)cc1	62.5 µg/mL (≈ 173 µM)	1.95 µg/mL (≈ 5.38 µM)	31.2 µg/mL (≈ 86.3 µM)	15.6 µg/mL (≈ 43.1 µM)	inactive	inactive	15.6 µg/mL (≈ 43.1 µM)	15.6 µg/mL (≈ 43.1 µM)	32	15.6 µg/mL (≈ 43.1 µM)	3.91 µg/mL (≈ 10.8 µM)	3.91 µg/mL (≈ 10.8 µM)	3.91 µg/mL (≈ 10.8 µM)	15.6 µg/mL (≈ 43.1 µM)	7.81 µg/mL (≈ 21.6 µM)	inactive	inactive	16	15.6 µg/mL (≈ 43.1 µM)	3.91 µg/mL (≈ 10.8 µM)	Ratio (Bacillus cereus [3]): 8; Ratio (Bacillus subtilis [8]): 4
Clc1ccccc1-c1nnc2sc(Nc3ccc(Br)cc3)nn12	15.6 µg/mL (≈ 38.4 µM)	1.95 µg/mL (≈ 4.79 µM)	15.6 µg/mL (≈ 38.4 µM)	1.95 µg/mL (≈ 4.79 µM)	inactive	inactive	62.5 µg/mL (≈ 154 µM)	7.81 µg/mL (≈ 19.2 µM)	8	15.6 µg/mL (≈ 38.4 µM)	1.95 µg/mL (≈ 4.79 µM)	15.6 µg/mL (≈ 38.4 µM)	7.81 µg/mL (≈ 19.2 µM)	7.81 µg/mL (≈ 19.2 µM)	7.81 µg/mL (≈ 19.2 µM)	inactive	inactive	8	3.91 µg/mL (≈ 9.61 µM)	0.98 µg/mL (≈ 2.41 µM)	Ratio (Bacillus subtilis [8]): 8
Clc1ccc(Nc2nn3c(-c4cccc(Cl)c4)nnc3s2)cc1	62.5 µg/mL (≈ 173 µM)	0.98 µg/mL (≈ 2.71 µM)	31.2 µg/mL (≈ 86.3 µM)	1.95 µg/mL (≈ 5.38 µM)	inactive	inactive	31.2 µg/mL (≈ 86.3 µM)	0.49 µg/mL (≈ 1.35 µM)	64	1.95 µg/mL (≈ 5.38 µM)	1.95 µg/mL (≈ 5.38 µM)	15.6 µg/mL (≈ 43.1 µM)	7.81 µg/mL (≈ 21.6 µM)	3.91 µg/mL (≈ 10.8 µM)	3.91 µg/mL (≈ 10.8 µM)	inactive	inactive	8	3.91 µg/mL (≈ 10.8 µM)	0.98 µg/mL (≈ 2.71 µM)	Ratio (Bacillus cereus [3]): 4; Ratio (Bacillus subtilis [8]): 8
CN[C@H](CC(C)C)C(=O)N[C@H]1C(=O)N[C@@H](CC(N)=O)C(=O)N[C@H]2C(=O)N[C@H]3C(=O)N[C@H](C(=O)N[C@H](C(=O)O)c4cc(O)cc(O)c4-c4cc3ccc4O)[C@H](O)c3ccc(c(Cl)c3)Oc3cc2cc(c3O[C@@H]2O[C@H](CO)[C@@H](O)[C@H](O)[C@H]2O[C@H]2C[C@](C)(N)[C@H](O)[C@H](C)O2)Oc2ccc(cc2Cl)[C@H]1O [VANCOMYCIN]	3.91 µg/mL (≈ 2.7 µM)	0.98 µg/mL (≈ 0.676 µM)	7.81 µg/mL (≈ 5.39 µM)	0.98 µg/mL (≈ 0.676 µM)	–	–	1.95 µg/mL (≈ 1.35 µM)	0.49 µg/mL (≈ 0.338 µM)	4	0.49 µg/mL (≈ 0.338 µM)	0.25 µg/mL (≈ 0.173 µM)	31.2 µg/mL (≈ 21.6 µM)	0.98 µg/mL (≈ 0.676 µM)	0.49 µg/mL (≈ 0.338 µM)	0.25 µg/mL (≈ 0.173 µM)	–	–	–	1.95 µg/mL (≈ 1.35 µM)	0.98 µg/mL (≈ 0.676 µM)	–
CO/N=C(\C(=O)N[C@@H]1C(=O)N2C(C(=O)O)=C(COC(N)=O)CS[C@H]12)c1ccco1 [CEFUROXIME]	–	–	–	0.49 µg/mL (≈ 1.15 µM)	–	–	–	0.98 µg/mL (≈ 2.31 µM)	–	–	15.6 µg/mL (≈ 36.8 µM)	–	31.2 µg/mL (≈ 73.6 µM)	–	0.98 µg/mL (≈ 2.31 µM)	–	–	–	–	0.24 µg/mL (≈ 0.566 µM)	–
Clc1cccc(-c2nnc3sc(Nc4ccc(Br)cc4)nn23)c1	125 µg/mL (≈ 307 µM)	0.98 µg/mL (≈ 2.41 µM)	31.2 µg/mL (≈ 76.8 µM)	0.98 µg/mL (≈ 2.41 µM)	inactive	inactive	31.2 µg/mL (≈ 76.8 µM)	0.49 µg/mL (≈ 1.2 µM)	128	1.95 µg/mL (≈ 4.79 µM)	1.95 µg/mL (≈ 4.79 µM)	31.2 µg/mL (≈ 76.8 µM)	15.6 µg/mL (≈ 38.4 µM)	3.91 µg/mL (≈ 9.61 µM)	3.91 µg/mL (≈ 9.61 µM)	inactive	inactive	4	3.91 µg/mL (≈ 9.61 µM)	0.98 µg/mL (≈ 2.41 µM)	Ratio (Bacillus cereus [3]): 2
Clc1ccc(-c2nnc3sc(Nc4ccc(Br)cc4)nn23)cc1	125 µg/mL (≈ 307 µM)	7.81 µg/mL (≈ 19.2 µM)	31.2 µg/mL (≈ 76.8 µM)	1.95 µg/mL (≈ 4.79 µM)	inactive	inactive	31.2 µg/mL (≈ 76.8 µM)	0.98 µg/mL (≈ 2.41 µM)	16	1.95 µg/mL (≈ 4.79 µM)	1.95 µg/mL (≈ 4.79 µM)	15.6 µg/mL (≈ 38.4 µM)	15.6 µg/mL (≈ 38.4 µM)	15.6 µg/mL (≈ 38.4 µM)	15.6 µg/mL (≈ 38.4 µM)	inactive	inactive	4	1.95 µg/mL (≈ 4.79 µM)	1.95 µg/mL (≈ 4.79 µM)	Ratio (Bacillus cereus [3]): 2; Ratio (Bacillus subtilis [8]): 8
CC1(C)S[C@@H]2[C@H](NC(=O)[C@H](N)c3ccccc3)C(=O)N2[C@H]1C(=O)O [AMPICILLIN]	–	–	–	–	–	–	–	–	–	–	–	–	62.5 µg/mL (≈ 179 µM)	–	–	–	–	–	–	–	–
Clc1ccc(Nc2nn3c(-c4ccc(Cl)cc4)nnc3s2)cc1	62.5 µg/mL (≈ 173 µM)	7.81 µg/mL (≈ 21.6 µM)	62.5 µg/mL (≈ 173 µM)	3.91 µg/mL (≈ 10.8 µM)	inactive	inactive	62.5 µg/mL (≈ 173 µM)	0.98 µg/mL (≈ 2.71 µM)	8	7.81 µg/mL (≈ 21.6 µM)	3.91 µg/mL (≈ 10.8 µM)	31.2 µg/mL (≈ 86.3 µM)	7.81 µg/mL (≈ 21.6 µM)	31.2 µg/mL (≈ 86.3 µM)	15.6 µg/mL (≈ 43.1 µM)	inactive	inactive	8	15.6 µg/mL (≈ 43.1 µM)	3.91 µg/mL (≈ 10.8 µM)	Ratio (Bacillus subtilis [8]): 4
